Assay results from ChEMBL document CHEMBL3046406, “Herbicidal potential of ophiobolins produced by Drechslera gigantea” (2006).
Calls of active or inactive are those of the source. The rule behind the calls is not given here.

Legend:
Assay type in all cases: functional
Chenopodium album [1] = assay: Herbicidal activity against Chenopodium album assessed as diameter of leaf necrosis at 50 ug/ml measured after 2 days post compound treatment by leaf puncture assay
Procedure, shortened: (§1)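 Detached leaf segments (about 5 cm) from young greenhouse-grown plants, each with a superficial puncture lesion (0.5 mm) made by glass capillary. Compound dissolved in DMSO, diluted with distilled water (final DMSO 2%), 8 µL droplet applied. Segments held on moist filter paper at 25 °C under continuous fluorescent light (10000 lux). DMSO droplets as control. Necrosis scored visually on a 0–3 scale at day 2.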

Echinochloa crus-galli [2] = assay: Herbicidal activity against Echinochloa crus-galli (barnyard grass) assessed as diameter of leaf necrosis at 250 ug/ml measured after 2 days post compound treatment by leaf puncture assay; procedure, shortened: as §1
Phalaris canariensis [3] = assay: Herbicidal activity against Phalaris canariensis assessed as diameter of leaf necrosis at 100 ug/ml measured after 2 days post compound treatment by leaf puncture assay; procedure, shortened: as §1
Diplotaxis erucoides [4] = assay: Herbicidal activity against Diplotaxis erucoides assessed as diameter of leaf necrosis at 250 ug/ml measured after 2 days post compound treatment by leaf puncture assay; procedure, shortened: as §1
Phalaris canariensis [5] = assay: Herbicidal activity against Phalaris canariensis assessed as diameter of leaf necrosis at 50 ug/ml measured after 2 days post compound treatment by leaf puncture assay; procedure, shortened: as §1
Diplotaxis erucoides [6] = assay: Herbicidal activity against Diplotaxis erucoides assessed as diameter of leaf necrosis at 100 ug/ml measured after 2 days post compound treatment by leaf puncture assay; procedure, shortened: as §1
Sonchus oleraceus [7] = assay: Herbicidal activity against Sonchus oleraceus assessed as diameter of leaf necrosis at 250 ug/ml measured after 2 days post-compound treatment by leaf puncture assay; procedure, shortened: as §1
Cynodon dactylon [8] = assay: Herbicidal activity against Cynodon dactylon assessed as diameter of leaf necrosis at 250 ug/ml measured after 2 days post compound treatment by leaf puncture assay; procedure, shortened: as §1
Oloptum miliaceum [9] = assay: Herbicidal activity against Piptatherum miliaceum assessed as diameter of leaf necrosis at 50 ug/ml measured after 2 days post compound treatment by leaf puncture assay; procedure, shortened: as §1
Chenopodium album [10] = assay: Herbicidal activity against Chenopodium album assessed as diameter of leaf necrosis at 250 ug/ml measured after 2 days post compound treatment by leaf puncture assay; procedure, shortened: as §1
Echinochloa crus-galli [11] = assay: Herbicidal activity against Echinochloa crus-galli (barnyard grass) assessed as diameter of leaf necrosis at 100 ug/ml measured after 2 days post compound treatment by leaf puncture assay; procedure, shortened: as §1
Chenopodium album [12] = assay: Herbicidal activity against Chenopodium album assessed as diameter of leaf necrosis at 100 ug/ml measured after 2 days post compound treatment by leaf puncture assay; procedure, shortened: as §1
Oloptum miliaceum [13] = assay: Herbicidal activity against Piptatherum miliaceum assessed as diameter of leaf necrosis at 250 ug/ml measured after 2 days post compound treatment by leaf puncture assay; procedure, shortened: as §1
Diplotaxis erucoides [14] = assay: Herbicidal activity against Diplotaxis erucoides assessed as diameter of leaf necrosis at 50 ug/ml measured after 2 days post compound treatment by leaf puncture assay; procedure, shortened: as §1
Digitaria sanguinalis [15] = assay: Herbicidal activity against Digitaria sanguinalis (hairy crabgrass) assessed as diameter of leaf necrosis at 50 ug/ml measured after 2 days post compound treatment by leaf puncture assay; procedure, shortened: as §1
Cynodon dactylon [16] = assay: Herbicidal activity against Cynodon dactylon assessed as diameter of leaf necrosis at 100 ug/ml measured after 2 days post compound treatment by leaf puncture assay; procedure, shortened: as §1
Sonchus oleraceus [17] = assay: Herbicidal activity against Sonchus oleraceus assessed as diameter of leaf necrosis at 100 ug/ml measured after 2 days post-compound treatment by leaf puncture assay; procedure, shortened: as §1
Digitaria sanguinalis [18] = assay: Herbicidal activity against Digitaria sanguinalis (hairy crabgrass) assessed as diameter of leaf necrosis at 100 ug/ml measured after 2 days post compound treatment by leaf puncture assay; procedure, shortened: as §1
[19] = test system: Avena sterilis subsp. ludoviciana; assay: Herbicidal activity against Avena sterilis subsp. ludoviciana assessed as diameter of leaf necrosis at 250 ug/ml measured after 2 days post compound treatment by leaf puncture assay; procedure, shortened: as §1
Convolvulus arvensis [20] = assay: Herbicidal activity against Convolvulus arvensis assessed as diameter of leaf necrosis at 50 ug/ml measured after 2 days post compound treatment by leaf puncture assay; procedure, shortened: as §1
[21] = test system: Avena sterilis subsp. ludoviciana; assay: Herbicidal activity against Avena sterilis subsp. ludoviciana assessed as diameter of leaf necrosis at 100 ug/ml measured after 2 days post compound treatment by leaf puncture assay; procedure, shortened: as §1
Cynodon dactylon [22] = assay: Herbicidal activity against Cynodon dactylon assessed as diameter of leaf necrosis at 50 ug/ml measured after 2 days post compound treatment by leaf puncture assay; procedure, shortened: as §1
Convolvulus arvensis [23] = assay: Herbicidal activity against Convolvulus arvensis assessed as diameter of leaf necrosis at 250 ug/ml measured after 2 days post compound treatment by leaf puncture assay; procedure, shortened: as §1
Amaranthus retroflexus [24] = assay: Herbicidal activity against Amaranthus retroflexus assessed as diameter of leaf necrosis at 50 ug/ml measured after 2 days post compound treatment by leaf puncture assay; procedure, shortened: as §1
Echinochloa crus-galli [25] = assay: Herbicidal activity against Echinochloa crus-galli (barnyard grass) assessed as diameter of leaf necrosis at 50 ug/ml measured after 2 days post compound treatment by leaf puncture assay; procedure, shortened: as §1
Sonchus oleraceus [26] = assay: Herbicidal activity against Sonchus oleraceus assessed as diameter of leaf necrosis at 50 ug/ml measured after 2 days post-compound treatment by leaf puncture assay; procedure, shortened: as §1
Phalaris canariensis [27] = assay: Herbicidal activity against Phalaris canariensis assessed as diameter of leaf necrosis at 250 ug/ml measured after 2 days post compound treatment by leaf puncture assay; procedure, shortened: as §1
Setaria viridis [28] = assay: Herbicidal activity against Setaria viridis assessed as diameter of leaf necrosis at 250 ug/ml measured after 2 days post compound treatment by leaf puncture assay; procedure, shortened: as §1
[29] = test system: Avena sterilis subsp. ludoviciana; assay: Herbicidal activity against Avena sterilis subsp. ludoviciana assessed as diameter of leaf necrosis at 50 ug/ml measured after 2 days post compound treatment by leaf puncture assay; procedure, shortened: as §1
Convolvulus arvensis [30] = assay: Herbicidal activity against Convolvulus arvensis assessed as diameter of leaf necrosis at 100 ug/ml measured after 2 days post compound treatment by leaf puncture assay; procedure, shortened: as §1
Bromus sterilis [31] = assay: Herbicidal activity against Bromus sterilis assessed as diameter of leaf necrosis at 50 ug/ml measured after 2 days post compound treatment by leaf puncture assay; procedure, shortened: as §1
Amaranthus retroflexus [32] = assay: Herbicidal activity against Amaranthus retroflexus assessed as diameter of leaf necrosis at 100 ug/ml measured after 2 days post compound treatment by leaf puncture assay; procedure, shortened: as §1
Bromus sterilis [33] = assay: Herbicidal activity against Bromus sterilis assessed as diameter of leaf necrosis at 100 ug/ml measured after 2 days post compound treatment by leaf puncture assay; procedure, shortened: as §1
Setaria viridis [34] = assay: Herbicidal activity against Setaria viridis assessed as diameter of leaf necrosis at 50 ug/ml measured after 2 days post compound treatment by leaf puncture assay; procedure, shortened: as §1
Digitaria sanguinalis [35] = assay: Herbicidal activity against Digitaria sanguinalis (hairy crabgrass) assessed as diameter of leaf necrosis at 250 ug/ml measured after 2 days post compound treatment by leaf puncture assay; procedure, shortened: as §1
Oloptum miliaceum [36] = assay: Herbicidal activity against Piptatherum miliaceum assessed as diameter of leaf necrosis at 100 ug/ml measured after 2 days post compound treatment by leaf puncture assay; procedure, shortened: as §1
Amaranthus retroflexus [37] = assay: Herbicidal activity against Amaranthus retroflexus assessed as diameter of leaf necrosis at 250 ug/ml measured after 2 days post compound treatment by leaf puncture assay; procedure, shortened: as §1
Setaria viridis [38] = assay: Herbicidal activity against Setaria viridis assessed as diameter of leaf necrosis at 100 ug/ml measured after 2 days post compound treatment by leaf puncture assay; procedure, shortened: as §1
Bromus sterilis [39] = assay: Herbicidal activity against Bromus sterilis assessed as diameter of leaf necrosis at 250 ug/ml measured after 2 days post compound treatment by leaf puncture assay; procedure, shortened: as §1

| Compound | Activity (Chenopodium album [1]) | Activity (Echinochloa crus-galli [2]) | Activity (Phalaris canariensis [3]) | Activity (Diplotaxis erucoides [4]) | Activity (Phalaris canariensis [5]) | Activity (Diplotaxis erucoides [6]) | Activity (Sonchus oleraceus [7]) | Activity (Cynodon dactylon [8]) | Activity (Oloptum miliaceum [9]) | Activity (Chenopodium album [10]) | Activity (Echinochloa crus-galli [11]) | Activity (Chenopodium album [12]) | Activity (Oloptum miliaceum [13]) | Activity (Diplotaxis erucoides [14]) | Activity (Digitaria sanguinalis [15]) | Activity (Cynodon dactylon [16]) | Activity (Sonchus oleraceus [17]) | Activity (Digitaria sanguinalis [18]) | Activity [19] | Activity (Convolvulus arvensis [20]) | further results |
| --- | --- | --- | --- | --- | --- | --- | --- | --- | --- | --- | --- | --- | --- | --- | --- | --- | --- | --- | --- | --- | --- |
| CC(C)=C[C@H]1C[C@H](C)[C@]2(CC[C@]3(C)C[C@@H]4C(C)=CC(=O)[C@H]4/C(CO)=C\C[C@H]32)O1 | inactive | inactive | inactive | inactive | inactive | inactive | inactive | inactive | inactive | inactive | inactive | inactive | inactive | inactive | inactive | inactive | inactive | inactive | inactive | inactive | Activity [21]: inactive; Activity (Cynodon dactylon [22]): inactive; Activity (Convolvulus arvensis [23]): inactive; Activity (Amaranthus retroflexus [24]): inactive; Activity (Echinochloa crus-galli [25]): inactive; Activity (Sonchus oleraceus [26]): inactive; Activity (Phalaris canariensis [27]): inactive; Activity (Setaria viridis [28]): inactive; Activity [29]: inactive; Activity (Convolvulus arvensis [30]): inactive; Activity (Bromus sterilis [31]): inactive; Activity (Amaranthus retroflexus [32]): inactive; Activity (Bromus sterilis [33]): inactive; Activity (Setaria viridis [34]): inactive; Activity (Digitaria sanguinalis [35]): inactive; Activity (Oloptum miliaceum [36]): inactive; Activity (Amaranthus retroflexus [37]): inactive; Activity (Setaria viridis [38]): inactive; Activity (Bromus sterilis [39]): inactive |
| CC(C)=C[C@H]1C[C@H](C)[C@]2(CC[C@]3(C)C[C@@H]4C(C)=CC(=O)[C@H]4/C(C=O)=C\C[C@H]32)O1 [3-ANHYDRO-6-EPI-OPHIOBOLIN A] | inactive | 1 mm | 1 mm | >3 mm | 1 mm | >3 mm | 1 mm | inactive | 1 mm | 1 mm | 1 mm | 1 mm | 1 mm | 2 mm | inactive | inactive | 1 mm | 1 mm | inactive | inactive | Activity [21]: inactive; Activity (Cynodon dactylon [22]): inactive; Activity (Convolvulus arvensis [23]): inactive; Activity (Amaranthus retroflexus [24]): inactive; Activity (Echinochloa crus-galli [25]): 1 mm; Activity (Sonchus oleraceus [26]): inactive; Activity (Phalaris canariensis [27]): 1 mm; Activity (Setaria viridis [28]): 2 mm; Activity [29]: inactive; Activity (Convolvulus arvensis [30]): inactive; Activity (Bromus sterilis [31]): 1 mm; Activity (Amaranthus retroflexus [32]): inactive; Activity (Bromus sterilis [33]): 1 mm; Activity (Setaria viridis [34]): 2 mm; Activity (Digitaria sanguinalis [35]): 1 mm; Activity (Oloptum miliaceum [36]): 1 mm; Activity (Amaranthus retroflexus [37]): inactive; Activity (Setaria viridis [38]): 2 mm; Activity (Bromus sterilis [39]): 1 mm |
| CC(C)=C[C@H]1C[C@H](C)[C@]2(CC[C@]3(C)C[C@H]4[C@@H](C(=O)C[C@@]4(C)O)/C(C=O)=C\C[C@H]32)O1 [6-EPI-OHPIOBOLIN A] | 2 mm | 2 mm | 2 mm | 2 mm | 1 mm | 2 mm | >3 mm | 2 mm | 1 mm | >3 mm | 2 mm | 2 mm | 2 mm | 2 mm | 2 mm | 1 mm | >3 mm | 2 mm | 2 mm | 2 mm | Activity [21]: 2 mm; Activity (Cynodon dactylon [22]): inactive; Activity (Convolvulus arvensis [23]): 2 mm; Activity (Amaranthus retroflexus [24]): 1 mm; Activity (Echinochloa crus-galli [25]): 1 mm; Activity (Sonchus oleraceus [26]): >3 mm; Activity (Phalaris canariensis [27]): >3 mm; Activity (Setaria viridis [28]): >3 mm; Activity [29]: 2 mm; Activity (Convolvulus arvensis [30]): 2 mm; Activity (Bromus sterilis [31]): 1 mm; Activity (Amaranthus retroflexus [32]): 1 mm; Activity (Bromus sterilis [33]): 1 mm; Activity (Setaria viridis [34]): >3 mm; Activity (Digitaria sanguinalis [35]): >3 mm; Activity (Oloptum miliaceum [36]): 1 mm; Activity (Amaranthus retroflexus [37]): 1 mm; Activity (Setaria viridis [38]): >3 mm; Activity (Bromus sterilis [39]): 2 mm |
| CC(C)=C[C@H]1C[C@H](C)[C@]2(CC[C@]3(C)C[C@H]4[C@H](C(=O)C[C@@]4(C)O)/C(C=O)=C\C[C@H]32)O1 [OPHIOBOLIN A] | 2 mm | >3 mm | >3 mm | 2 mm | >3 mm | 2 mm | >3 mm | 1 mm | 1 mm | >3 mm | >3 mm | 2 mm | >3 mm | 2 mm | >3 mm | inactive | >3 mm | >3 mm | >3 mm | 2 mm | Activity [21]: >3 mm; Activity (Cynodon dactylon [22]): inactive; Activity (Convolvulus arvensis [23]): 2 mm; Activity (Amaranthus retroflexus [24]): 2 mm; Activity (Echinochloa crus-galli [25]): >3 mm; Activity (Sonchus oleraceus [26]): >3 mm; Activity (Phalaris canariensis [27]): >3 mm; Activity (Setaria viridis [28]): >3 mm; Activity [29]: >3 mm; Activity (Convolvulus arvensis [30]): 2 mm; Activity (Bromus sterilis [31]): 1 mm; Activity (Amaranthus retroflexus [32]): 2 mm; Activity (Bromus sterilis [33]): 2 mm; Activity (Setaria viridis [34]): >3 mm; Activity (Digitaria sanguinalis [35]): >3 mm; Activity (Oloptum miliaceum [36]): 2 mm; Activity (Amaranthus retroflexus [37]): >3 mm; Activity (Setaria viridis [38]): >3 mm; Activity (Bromus sterilis [39]): >3 mm |
